Bioassay records deposited in PubChem by several laboratories.
A selection: hits, their analogues and other compounds. The true share with any hit is near 3.6%.
Phagocyt inh: blocks phagocytosis by macrophages; J774A.1 macrophage IgG-bead phagocytosis, imaging; inhibition, % at 5 µM; 0.07% of 110,000 active;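 active = inhibition above the mean of the plate negative controls plus 5 SD, cut at about 13% in these data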;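 also: phagocytic index as fraction of beads internalized from green versus red external bead signal; plate controls were DMSO negative control for no effect and cytochalasin-D positive control for full effect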
RAM inhibit: inhibitors of the yeast RAM network; S. cerevisiae dse1pr::URA3 reporter, 5-FOA growth OD615, 2 d; analog-sensitive cbk1-as2 kinase mutant strain; inhibition, % at 50 µM; 1.8% of 190,000 active; AID 868;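 active = inhibition above a set limit, 3 SD over mean compound inhibition, cut at about 8.4% in these data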;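 also: 0% = DMSO-only wells with no growth and 100% = 10 µM 1-NA-PP1 full growth; inhibition rescues growth on 5-FOA so higher OD means more RAM inhibition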
Yeast life ext: extends the lifespan of yeast. S. cerevisiae growth with nicotinamide, OD615; deaD strain in restrictive glucose medium. inhibition of the nicotinamide effect, % at 10 µM. AID 775. 0.68% of 130,000 active;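 active = inhibition above a set limit, placed 3 SD over the median of all compounds, cut at about 26% in these data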;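 also: 0% = nicotinamide-treated wells and 100% = cells grown without nicotinamide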
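System: Modified budding yeast, DeaD strain | Buffer or medium: Restrictive glucose medium | Also added: 1.5 mM nicotinamide | Doses: 10 µM single point, 0.25% DMSO | Schedule: 48 h compound exposure at 30 °C, humidified | Detection: Absorbance at 615 nm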
Yeast growth inh: reduces growth of yeast BB579 in restrictive medium; S. cerevisiae BB579 growth, OD615, 48 h; inhibition, % at 10 µM; 0.51% of 140,000 active;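 active = inhibition above a set limit, 3 SD over the mean compound inhibition, cut at about 44% in these data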
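Assay system – yeast BB579 (DeaD) · Dosing – single compound dose of 10 µM, 0.25% DMSO final · Detection – OD615 turbidity measurement · Buffer or medium – CSMM-D restrictive synthetic medium containing dextrose (glucose) · Benchmarks – positive control amphotericin B 10 µg/mL · Incubation – 48 h exposure, 30 °C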
Measles CPE: protection of cells from measles virus; 1.5% of 140,000 active; Measles virus-infected cells, CPE protection, absorbance; protection (pct of control), % at 4 µM; in the data active = protection mostly above about 24%, no sharp cut-off; inactive = mostly below about 26%
RAM efflux-def: restores 5-FOA growth of efflux-deficient yeast. shares compounds with RAM inhibit. S. cerevisiae efflux-deficient reporter strain, 5-FOA growth OD615, 2 days. max inhibition, %. 1,200 tested, under 10 active; call rule not given here;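 also: plate controls were vehicle for no effect and reference inhibitor for full effect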
The depositor's hits bear a star; . = no result shown; [ ] = remark or other dose.

SMILES	Phagocyt inh	RAM inhibit	Yeast life ext	Yeast growth inh	Measles CPE	RAM efflux-def
COc1ccc(C)cc1N1C(=N)/C(=C2/Nc3ccccc3S2)C(c2ccccc2)C1=O (stereo not given)	-1	13*	26	-54	4	3
O=C(Cn1nnc(-c2ccc(CN3CCOCC3)cc2)n1)N(c1ccccc1)c1ccccc1	.	1	.	.	.	.
CCN(CC)S(=O)(=O)c1cccc(-c2nnc(SC(C)C(=O)NCCC3=CCCCC3)o2)c1 (stereo not given)	.	14*	-12	-26	15	9
CCCCCCCCNC(=O)c1cccnc1SCC(=O)Nc1ccccc1OC	1	12*	-4	-18	2	1
Cc1ccc(C(C)C)c(OCC(=O)OCc2c(C)noc2C)c1	0	23*	-3	-14	6	1
N#Cc1nc(-c2ccc(OCc3ccccc3)cc2)oc1NCc1ccco1	0	16*	4	-51	5	4
Cc1ccc(-n2nc3c(c2NC(=O)c2ccc4c(c2)OCO4)CS(=O)C3)cc1 (stereo not given)	-2	2	-1	-25	11	.
Cc1cc(C)c(C#N)c(SCC(=O)c2cccs2)n1	-2	3	-14	-38	16	.
CCCCCOP(=O)(OCCCCC)C1(NS(=O)(=O)c2ccccc2)C=CC(=O)c2ccccc21 (stereo not given)	-4	12*	1	-1	17	1
COC(=O)c1cc(=O)n(Cc2ccc(F)cc2)c(=NCc2ccc(F)cc2)s1	.	14*	.	.	.	3
CCc1nnc(NC(=O)c2cc(S(=O)(=O)N(CC)CC)ccc2Cl)s1	-2	1	-7	1	9	.
Cc1cc2nccc(-c3cccnc3)n2n1	.	3	.	.	.	.
O=C(NC(=S)Nc1ccc(Oc2ccccc2)cc1)c1ccc(Cl)cc1	0	12*	-4	-41	20	2
O=C(Nc1ccccc1)C1=C[C@H](c2coc3ccccc3c2=O)C[C@H](OCc2ccc(CO)cc2)O1	.	5	.	.	.	.
Cc1cc(C(=O)Nc2cccc(/C=C/C(=O)O)c2)c(C)o1	-1	1	-9	-29	5	.
COC(=O)c1ccccc1S(=O)(=O)N1CCn2cccc2C1C (stereo not given)	.	5	.	.	.	.
CCOC(=O)C1=C(Cc2ccc(OC)cc2)C(=O)c2ccccc2C1=O	0	12*	9	-52	13	3
O=C(CCCC(=O)NNC(=O)Nc1ccccc1)NNC(=O)Nc1ccccc1	.	0	.	.	.	.
O=C(Nc1ccc(-c2nc3ccccc3s2)cc1)c1cc(-n2cnnc2)ccc1Cl	-1	16*	-5	-24	6	5
O=C(Nc1ccccc1Cc1ccccc1)c1oc2ccccc2c1COc1ccccc1	-4	12*	9	-65	3	4
Cc1ccc(C(=O)NCC(=O)Nc2ccc(C)c(S(=O)(=O)Nc3ccc(Cl)cc3)c2)s1	.	6	.	.	.	.
CSc1nnc(CNS(=O)(=O)c2ccc(Cl)cc2)n1C	.	1	.	.	.	.
CCOc1ccc(-c2nn(-c3ccccc3)cc2/C=C2\SC(=S)N(Cc3ccco3)C2=O)cc1	-10	12*	4	-59	6	2
CCCc1ccc(/C=C2\C(=O)c3ccccc3C(O)=C2C(=O)OCC)cc1	-1	12*	10	-43	11	4
O=C(/C=C/c1cccc([N+](=O)[O-])c1)NCCSCc1cccc(Cl)c1	-8	12*	-2	-31	6	2
SMILES	Phagocyt inh	RAM inhibit	Yeast life ext	Yeast growth inh	Measles CPE	RAM efflux-def
Cc1ccc(C(=O)CSc2nnc(COc3cc(C)cc(C)c3)o2)cc1	2	12*	5	-21	14	1
COc1ccc(Nc2nnc(SC(C(=O)Nc3cc(C)ccc3C)c3ccccc3)s2)cc1 (stereo not given)	.	4	.	.	.	.
O=C(/C=C/c1cccc(C(F)(F)F)c1)Nc1cccc(C(F)(F)F)c1	-2	12*	-9	-42	0	2
CC(C)C[C@H](NC(=O)c1nc[nH]c1C(=O)NCc1ccccc1)C(=O)OCc1ccccc1	.	14*	.	.	.	8
CCN(CC)S(=O)(=O)c1ccc(NCC2COc3ccccc3O2)c([N+](=O)[O-])c1 (stereo not given)	-5	17*	-2	-38	29	3
CC(C)Oc1cccc(C(=O)NC(=S)Nc2cccc(C(F)(F)F)c2)c1	-3	12*	-4	-32	4	2
O=C(C1CC1)N1CCc2cc(S(=O)(=O)NCCC3=CCCCC3)ccc21	.	11*	-4	-47	10	2
CCCCSc1nc(SCC(=O)NCc2ccco2)c2c3c(sc2n1)COC(C)(CC)C3 (stereo not given)	0	14*	-7	-15	1	7
COc1ccccc1NS(=O)(=O)c1ccc(N/N=C(\C)C(C)C)c([N+](=O)[O-])c1	-8	5	3	-22	4	.
O=C(OCC(=O)c1cccs1)c1ccccc1	0	2	-7	-27	6	.
COc1ccc(COC(=O)N/N=C(\C)CC(=O)NCc2ccc(Cl)cc2)cc1	.	2	.	.	.	.
Cc1cc(O)c(-c2cc(C(=O)Nc3ccc(S(=O)(=O)N4CCOCC4)cc3)[nH]n2)cc1C	0	2	3	-98	3	.
Cc1ccc(Cl)cc1N1CCN(S(=O)(=O)c2ccc3[nH]c(=O)c(=O)[nH]c3c2)CC1	.	12*	.	.	.	2
C=CCOc1c(Cl)cc(CNc2ccc(C)c(Cl)c2)cc1OC	7	0	-1	-18	4	.
CC1=C(C(=O)OCCNC(=O)c2ccccc2O)C(c2ccccc2[N+](=O)[O-])C(C(=O)OCC2CCCO2)=C(C)N1 (stereo not given)	-3	8	0	-64	5	.
C=CCOc1c(Br)cc(CNc2ccc(NC(=O)CCC)cc2)cc1OCC	.	3	-15	-34	5	.
CCSC1=N/C(=C\c2ccc3c(c2)OCO3)C(=O)S1	.	15*	-5	-30	5	6
CC(C)(C)OC(=O)NCCCCCNC(=O)c1[nH]cnc1C(=O)N[C@@H](Cc1ccccc1)C(=O)OCc1ccccc1	.	13*	.	.	.	7
CC(=O)N(CCC(c1ccccc1)c1ccco1)Cc1cccs1 (stereo not given)	.	28*	-8	-51	9	2
COc1ccccc1CNC(=O)C1(c2ccc(Cl)cc2)CC1	.	-1	7	7	6	.
S=C(NCCc1ccccn1)Nc1ccc(Cl)cc1Cl	.	4	.	.	.	.
O=C(Nc1ccccc1-c1nnc(SCc2ccccc2)o1)c1ccccc1	.	19*	7	-22	3	4
COC(=O)C1=NNC2(c3ccc(C)cc3)C(=O)N(c3ccc(C)cc3)C(=O)C12 (stereo not given)	.	3	.	.	.	.
COc1ccc(-n2nc(C(=O)Nc3ccc(OC)c(OC)c3)c3c4ccccc4n(C)c3c2=O)cc1	-1	13*	-2	-82	2	5
O=C(C1CC(c2ccc(F)cc2)=NO1)N1CCCc2ccccc21 (stereo not given)	.	0	-9	18	2	.
